Key:
Mus musculus [1] = test: Compound was tested for toxicity after intraperitoneal injection into mice by using toxicity screen test after 4 hr; type: organism-based; details: in vivo, ip
In short: (§1)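 Mice injected intraperitoneally at 30, 100 and 300 mg/kg and examined 0.5 and 4 h afterwards. Each entry is the minimum dose giving activity (MES protection, scPTZ protection, or rotorod failure for neurotoxicity) in half or more of the mice. Activity is called absent if nothing occurs at 300 mg/kg.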

Rattus norvegicus [2] = test: Compound was tested for anticonvulsant activity after Oral Administration into Rats by using MES screen test after 4h,dose 12.5 mg/kg; number of rats out of four which were protected; type: functional
In short: (§2)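 Rats received the compound orally. […] Rats were tested in the MES screen at 0.25, 0.5, 1, 2 and 4 h. Each value is the number of rats protected out of 4. The test followed NINDS procedures.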

Mus musculus [3] = test: Anticonvulsant activity after intraperitoneal injection into mice measured in a maximal electroshock scree (MES) screen; type: functional
Rattus norvegicus [4] = test: Compound was tested for anticonvulsant activity after Oral Administration into Rats by using MES screen test after 0.5h,dose 12.5 mg/kg; No activity was demonstarted; type: functional, organism-based; set-up: dose 12.5 mg/kg; in short: as §2
Rattus norvegicus [5] = test: Compound was tested for anticonvulsant activity after Oral Administration into Rats by using MES screen test after 2h,dose 12.5 mg/kg; number of rats out of four which were protected; type: functional; in short: as §2
Rattus norvegicus [6] = test: Compound was tested for anticonvulsant activity after Oral Administration into Rats by using MES screen test after 0.25h,dose 12.5 mg/kg; No activity was demonstarted; type: functional, organism-based; set-up: dose 12.5 mg/kg; in short: as §2
Mus musculus [7] = test: Anticonvulsant activity after intraperitoneal injection into mice by using MES screen test after 0.5 hr; type: functional
Rattus norvegicus [8] = test: Compound was tested for anticonvulsant activity after Oral Administration into Rats by using MES screen test after 1h,dose 12.5 mg/kg; No activity was demonstarted; type: functional, organism-based; set-up: dose 12.5 mg/kg; in short: as §2
Rattus norvegicus [9] = test: Compound was tested for anticonvulsant activity after Oral Administration into Rats by using MES screen test after 4h,dose 50 mg/kg; number of rats out of four which were protected; type: functional; in short: as §2
[10] = Protection index = TD50/ED50; type: ADME; details: read-out: PI
[11] = Compound was tested for toxicity after oral administration in rat by using neurotoxicity screen test after 0.25-24 hr; type: organism-based; details: in vivo
In short: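 Rat neurotoxicity after oral dosing, observed at 0.25, 0.5, 1, 2, 4, 6, 8 and 24 h (8 h omitted for one compound).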

Rattus norvegicus [12] = test: Compound was tested for anticonvulsant activity after Oral Administration into Rats by using MES screen test after 2h,dose 50 mg/kg; number of rats out of four which were protected; type: functional; in short: as §2
Rattus norvegicus [13] = test: Compound was tested for anticonvulsant activity after Oral Administration into Rats by using MES screen test after 1h,dose 50 mg/kg; number of rats out of four which were protected; type: functional; in short: as §2
Rattus norvegicus [14] = test: Compound was tested for anticonvulsant activity after Oral Administration into rat by using MES screen test after 2 hr; type: functional
In short: (§3)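 Rats dosed orally, typically at 50 mg/kg first, then mostly 12.5 mg/kg (some compounds at 30 mg/kg), and tested by maximal electroshock. Four rats per compound, scored at 0.25, 0.5, 1, 2 and 4 h as the number of rats protected out of 4.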

[15] = Compound was tested for toxicity after intraperitoneal injection into mice by using neurotoxicity screen test after 2 hr; type: organism-based; details: mouse, in vivo, ip
In short: (§4)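 Quantitative intraperitoneal mouse testing in the MES, scPTZ or rotorod neurotoxicity screens at the peak time given for each compound (0.25–2 h). ED50 or TD50 reported in mg/kg with 95% CI and slope (SE).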

Mus musculus [16] = test: Compound was tested for anticonvulsant activity after intraperitoneal injection into mice by using MES screen test after 1 hr; type: functional; details: ip; in short: as §4
Mus musculus [17] = test: Compound was tested for anticonvulsant activity after intraperitoneal injection into mice by using scPTZ screen test after 1 hr; type: functional; details: ip; in short: as §4
Rattus norvegicus [18] = test: Compound was tested for anticonvulsant activity after Oral Administration into Rats by using MES screen test after 0.5h,dose 50 mg/kg; number of rats out of four which were protected; type: functional; in short: as §2
Rattus norvegicus [19] = test: Compound was tested for anticonvulsant activity after Oral Administration into Rats by using MES screen test after 0.25h,dose 50 mg/kg; number of rats out of four which were protected; type: functional; in short: as §2
Rattus norvegicus [20] = test: Anticonvulsant activity after oral administration into rats; type: functional; set-up: concentration or dose not given beside the values
Rattus norvegicus [21] = test: Compound was tested for anticonvulsant activity after Oral Administration into Rats by using MES screen test after 1h,dose 12.5 mg/kg; number of rats out of four which were protected; type: functional; in short: as §2
Mus musculus [22] = test: Anticonvulsant activity after intraperitoneal injection into mice by using scPTZ screen after 0.5 hr; type: functional
[23] = Protection index = TD50/ED50 (MES); details: mouse, in vivo; read-out: PI
[24] = Compound was tested for toxicity after intraperitoneal injection into mice by using neurotoxicity screen test after 1 hr; type: organism-based; details: mouse, in vivo, ip; in short: as §4
Rattus norvegicus [25] = test: Compound was tested for anticonvulsant activity after Oral Administration into Rats by using MES screen test after 2h,dose 12.5 mg/kg; No activity was demonstarted; type: functional, organism-based; set-up: dose 12.5 mg/kg; in short: as §2
Mus musculus [26] = test: Anticonvulsant activity after intraperitoneal injection into mice by using scPTZ screen test after 4 hr; type: functional
Rattus norvegicus [27] = test: Compound was tested for anticonvulsant activity after Oral Administration into Rats by using MES screen test after 0.25h,dose 12.5 mg/kg; number of rats out of four which were protected; type: functional; in short: as §2
Mus musculus [28] = test: Toxicity after intraperitoneal injection into mice by using toxicity screen test after 0.5 hr; type: organism-based; details: in vivo, ip; in short: as §1
Rattus norvegicus [29] = test: Compound was tested for anticonvulsant activity after Oral Administration into Rats by using MES screen test after 0.25h,dose 50 mg/kg; No activity was demonstarted; type: functional, organism-based; set-up: dose 50 mg/kg; in short: as §2
[30] = Partition coefficient (logP); type: physicochemical; details: octanol/water
In short: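 Partition between 1-octanol and buffer at pH 7.4, with solutions prepared in 1-octanol before buffer is added. Quantified by UV, using λmax and ε values measured in 1-octanol.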

Rattus norvegicus [31] = test: Compound was tested for anticonvulsant activity after Oral Administration into rat by using MES screen test after 4 hr; type: functional; in short: as §3

Compound | Dose (Mus musculus [1]) [mg/kg] | Activity (Rattus norvegicus [2]) | Dose (Mus musculus [3]) [mg/kg] | Activity (Rattus norvegicus [4]) | Activity (Rattus norvegicus [5]) | Activity (Rattus norvegicus [6]) | Dose (Mus musculus [7]) [mg/kg] | Activity (Rattus norvegicus [8]) | ED50 (Mus musculus [16]) [mg/kg] | ED50 (Mus musculus [17]) [mg/kg] | Activity (Rattus norvegicus [21]) | Dose (Mus musculus [22]) [mg/kg] | also measured
CCCCc1ccc(Oc2ccc(/C=N/NC(N)=O)cc2)cc1 | 300 | 2 | 100 | No activity | 1 | No activity | 300 | No activity | – | – | – | – | –
Cc1ccc(Oc2ccc(/C=N/NC(N)=O)cc2)cc1 | – | – | 100 | – | – | – | 30 | – | 14.7 | 88.6 | – | – | Activity (Rattus norvegicus [9]): 4; selectivity ratio [10]: 2.3; TD50 [11]: > 500 mg/kg; Activity (Rattus norvegicus [12]): 4; Activity (Rattus norvegicus [13]): 4; ED50 (Rattus norvegicus [14]): 3.43 mg/kg; TD50 at 2 h [15]: 204 mg/kg; Activity (Rattus norvegicus [18]): 4; Activity (Rattus norvegicus [19]): 3
C/C(=N/NC(N)=O)c1ccc(Oc2ccc(C)cc2)cc1 | – | 4 | 100 | – | 4 | No activity | 30 | – | 5.62 | 18.7 | 2 | 30 | selectivity ratio [10]: 3.09; Activity (Rattus norvegicus [20]): 1; selectivity ratio [23]: 10.3; TD50 at 1 h [24]: 57.9 mg/kg
NC(=O)N/N=C\c1ccc(Oc2ccncc2)cc1 | – | 2 | 300 | No activity | – | No activity | – | No activity | – | – | – | – | Activity (Rattus norvegicus [25]): No activity
N#Cc1ccc(Oc2ccc(/C=N\NC(N)=O)cc2)cc1 | 100 | 4 | 30 | – | 4 | – | 30 | – | – | – | 4 | 30 | Dose (Mus musculus [26]): 30 mg/kg; Activity (Rattus norvegicus [27]): 2; Dose (Mus musculus [28]): 300 mg/kg; Activity (Rattus norvegicus [20]): 4
C/C(=N/NC(N)=O)c1ccc(Sc2ccc(C)cc2)cc1 | – | 4 | 100 | No activity | 3 | No activity | 100 | No activity | – | – | – | 100 | –
NC(=O)N/N=C/c1ccc(Oc2ccccc2)cc1 | – | – | 300 | – | – | – | 100 | – | – | – | – | – | Activity (Rattus norvegicus [9]): 4; Activity (Rattus norvegicus [29]): No activity; Activity (Rattus norvegicus [12]): 4; logP [30]: 2.66; Activity (Rattus norvegicus [13]): 4; Activity (Rattus norvegicus [18]): 3
NC(=O)N/N=C/c1ccc(Oc2ccc(F)cc2Cl)cc1 | 300 | – | 30 | – | – | – | 30 | – | 13.1 | > 68 | – | – | Activity (Rattus norvegicus [9]): 4; Activity (Rattus norvegicus [12]): 4; Activity (Rattus norvegicus [13]): 4; Dose (Mus musculus [28]): 100 mg/kg; Activity (Rattus norvegicus [18]): 4; Activity (Rattus norvegicus [19]): 4; TD50 at 1 h [24]: 62.5 mg/kg
NC(=O)N/N=C/c1ccc(Oc2ccc(F)cc2)cc1 | – | – | 100 | – | – | – | 30 | – | 12.9 | > 54 | – | – | Activity (Rattus norvegicus [9]): 4; TD50 [11]: > 500 mg/kg; Activity (Rattus norvegicus [12]): 4; logP [30]: 1.91; Activity (Rattus norvegicus [13]): 4; Activity (Rattus norvegicus [18]): 4; Activity (Rattus norvegicus [19]): 2; TD50 at 1 h [24]: 108 mg/kg
NC(=O)N/N=C\c1ccc(Oc2cccc(F)c2F)cc1 | – | 4 | 100 | – | 4 | No activity | 100 | – | 45.8 | > 350 | 4 | 300 | ED50 (Rattus norvegicus [31]): 6.15 mg/kg; TD50 at 2 h [15]: 293 mg/kg; Activity (Rattus norvegicus [20]): 3
NC(=O)N/N=C/c1ccc(Oc2ccc3ccccc3c2)cc1 | – | 4 | 100 | No activity | 4 | – | 100 | – | – | – | 3 | – | Dose (Mus musculus [26]): 300 mg/kg; Activity (Rattus norvegicus [27]): 1
N=C(N)N/N=C/c1ccc(Oc2ccc(F)cc2)cc1 | 100 | 2 | 30 | No activity | 1 | No activity | 300 | No activity | – | – | – | 30 | Dose (Mus musculus [28]): 100 mg/kg
NC(=O)N/N=C\c1ccc(Oc2ccc(-c3ccccc3)cc2)cc1 | 300 | 1 | 300 | No activity | 3 | No activity | – | No activity | – | – | – | – | Dose (Mus musculus [26]): 300 mg/kg
NC(=O)N/N=C\c1ccc(OC(=O)c2ccc(Cl)cc2)cc1 | – | 2 | 300 | No activity | – | – | – | – | – | – | 1 | – | Activity (Rattus norvegicus [27]): 1; Activity (Rattus norvegicus [25]): No activity
NC(=O)N/N=C\c1ccc(OC(=O)c2ccccc2)cc1 | – | – | 300 | No activity | – | No activity | – | No activity | – | – | – | – | Activity (Rattus norvegicus [25]): No activity
